Legend:
[1] = target: T1, Polyunsaturated fatty acid 5-lipoxygenase (Homo sapiens, UniProt P09917); test: Inhibition of human recombinant 5-LO expressed in Escherichia coli BL21 using arachidonic acid as substrate after 10 mins
T1 sequence (P09917 whole entry): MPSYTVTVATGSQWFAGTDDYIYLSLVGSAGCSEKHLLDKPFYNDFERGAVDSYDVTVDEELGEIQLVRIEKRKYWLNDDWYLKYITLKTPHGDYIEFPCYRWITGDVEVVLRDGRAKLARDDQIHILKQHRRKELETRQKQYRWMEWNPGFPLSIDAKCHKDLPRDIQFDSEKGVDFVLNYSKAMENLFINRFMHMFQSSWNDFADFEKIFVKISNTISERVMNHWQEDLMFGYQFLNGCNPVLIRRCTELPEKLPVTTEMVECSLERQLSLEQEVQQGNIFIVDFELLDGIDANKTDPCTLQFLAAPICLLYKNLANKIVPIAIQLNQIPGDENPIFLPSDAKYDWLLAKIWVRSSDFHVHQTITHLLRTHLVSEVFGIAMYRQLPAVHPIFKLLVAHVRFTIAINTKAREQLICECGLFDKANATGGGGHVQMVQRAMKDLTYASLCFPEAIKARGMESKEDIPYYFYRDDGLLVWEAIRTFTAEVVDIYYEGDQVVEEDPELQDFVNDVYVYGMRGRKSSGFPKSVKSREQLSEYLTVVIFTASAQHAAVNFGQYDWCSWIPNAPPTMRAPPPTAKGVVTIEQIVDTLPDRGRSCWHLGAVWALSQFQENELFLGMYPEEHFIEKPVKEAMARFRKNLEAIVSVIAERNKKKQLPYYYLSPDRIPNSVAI
Outline: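 Purified 5-LO was diluted in PBS/EDTA and pre-incubated with compound for 5–10 min at 4 °C, then pre-warmed for 30 s at 37 °C. The reaction was started with 2 mM CaCl₂ plus AA, run 10 min at 37 °C and stopped with ice-cold methanol. Products were analysed by HPLC.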

[2] = target: T2, Polyunsaturated fatty acid 5-lipoxygenase (Homo sapiens) (UniProt P09917); test: Inhibition of 5-LO in human PMNL using arachidonic acid as substrate assessed as residual activity at 10 uM preincubated for 15 mins
T2 sequence (whole entry): T1 sequence (P09917 whole entry)
Outline: (§1)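 PMNL were isolated from buffy coats by dextran sedimentation, Nycoprep centrifugation and hypotonic lysis of erythrocytes, then resuspended in PBS pH 7.4 with 1 mg/mL glucose and 1 mM CaCl₂. Cells were pre-incubated with compound for 15 min at 37 °C, then stimulated with A23187 plus AA for 10 min at 37 °C. 15-LO comes from eosinophils and 12-LO from adhering platelets in the preparation. After methanol/HCl stop and PGB₁ addition, metabolites were extracted and quantified by HPLC. Mean ± S.E.M., n = 3–4.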

[3] = target: T3, Polyunsaturated fatty acid lipoxygenase ALOX15 (Homo sapiens) (UniProt P16050); test: Inhibition of 15-LO in human PMNL using arachidonic acid as substrate assessed as residual activity at 10 uM preincubated for 15 mins; outline: as §1
T3 sequence (whole entry): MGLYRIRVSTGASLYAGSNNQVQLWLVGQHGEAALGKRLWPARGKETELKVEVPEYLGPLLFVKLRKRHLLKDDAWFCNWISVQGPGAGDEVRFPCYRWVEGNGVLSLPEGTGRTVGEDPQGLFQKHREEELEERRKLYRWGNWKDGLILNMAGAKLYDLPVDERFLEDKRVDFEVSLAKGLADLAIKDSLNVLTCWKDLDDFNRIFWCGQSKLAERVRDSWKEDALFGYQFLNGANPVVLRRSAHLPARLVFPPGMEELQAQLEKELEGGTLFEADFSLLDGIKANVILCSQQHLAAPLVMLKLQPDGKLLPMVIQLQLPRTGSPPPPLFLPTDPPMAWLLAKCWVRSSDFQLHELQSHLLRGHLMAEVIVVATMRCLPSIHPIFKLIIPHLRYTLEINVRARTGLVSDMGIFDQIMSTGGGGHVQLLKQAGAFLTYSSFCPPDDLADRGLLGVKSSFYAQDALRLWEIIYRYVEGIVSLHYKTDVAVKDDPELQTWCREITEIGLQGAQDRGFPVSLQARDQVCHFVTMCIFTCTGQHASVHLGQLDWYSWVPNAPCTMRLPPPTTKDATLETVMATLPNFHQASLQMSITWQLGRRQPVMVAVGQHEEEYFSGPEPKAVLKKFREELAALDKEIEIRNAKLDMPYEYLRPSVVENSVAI

[4] = target: T1, Polyunsaturated fatty acid 5-lipoxygenase; test: Inhibition of 5-LO in human PMNL using arachidonic acid as substrate preincubated for 15 mins; outline: as §1
[5] = target: T4, Polyunsaturated fatty acid lipoxygenase ALOX12 (Homo sapiens) (UniProt P18054); test: Inhibition of 12-LO in human PMNL using arachidonic acid as substrate assessed as residual activity at 10 uM preincubated for 15 mins; outline: as §1
T4 sequence (whole entry): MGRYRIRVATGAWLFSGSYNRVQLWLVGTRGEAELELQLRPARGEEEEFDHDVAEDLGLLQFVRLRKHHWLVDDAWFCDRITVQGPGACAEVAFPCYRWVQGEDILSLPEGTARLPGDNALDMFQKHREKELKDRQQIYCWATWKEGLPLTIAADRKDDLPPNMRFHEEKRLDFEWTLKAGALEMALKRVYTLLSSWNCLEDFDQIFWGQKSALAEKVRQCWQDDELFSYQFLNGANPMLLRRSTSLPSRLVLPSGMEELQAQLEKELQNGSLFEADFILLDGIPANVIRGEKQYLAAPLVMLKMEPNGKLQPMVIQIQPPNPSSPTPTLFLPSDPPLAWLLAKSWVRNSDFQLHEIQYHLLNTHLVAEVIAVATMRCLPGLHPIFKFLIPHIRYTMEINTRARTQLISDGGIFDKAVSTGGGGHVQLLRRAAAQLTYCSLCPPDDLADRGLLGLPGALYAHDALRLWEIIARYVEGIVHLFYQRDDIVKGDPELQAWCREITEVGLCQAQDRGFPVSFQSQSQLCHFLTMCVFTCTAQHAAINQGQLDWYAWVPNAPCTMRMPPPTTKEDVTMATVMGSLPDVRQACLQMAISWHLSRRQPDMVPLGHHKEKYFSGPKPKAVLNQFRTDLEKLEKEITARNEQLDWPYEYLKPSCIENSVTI

[6] = target: T5, Polyunsaturated fatty acid lipoxygenase ALOX12 (Homo sapiens, UniProt P18054); test: Inhibition of 12-LO in human PMNL using arachidonic acid preincubated for 15 mins; outline: as §1
T5 sequence (P18054 whole entry): T4 sequence (whole entry)

[7] = target: T6, Polyunsaturated fatty acid lipoxygenase ALOX15 (Homo sapiens, UniProt P16050); test: Inhibition of 15-LO in human PMNL using arachidonic acid as substrate preincubated for 15 mins; outline: as §1
T6 sequence (P16050 whole entry): T3 sequence (whole entry)

[8] = target: T2, Polyunsaturated fatty acid 5-lipoxygenase (Homo sapiens); test: Inhibition of human recombinant 5-LO expressed in Escherichia coli BL21 using arachidonic acid as substrate assessed as residual activity at 10 uM after 10 mins
[9] = target: T1, Polyunsaturated fatty acid 5-lipoxygenase; test: Competitive inhibition of human recombinant 5-LO expressed in Escherichia coli BL21 using 40 uM of arachidonic acid as substrate preincubated for 15 mins measured after 10 mins
Outline: (§2)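 Purified 5-LO was pre-incubated with inhibitor or vehicle (0.1% DMSO) for 15 min at 4 °C, then warmed for 30 s at 37 °C. The reaction was started with 2 mM CaCl₂ plus AA at 2.5, 5, 10, 20 or 40 µM and run 10 min at 37 °C. Products were analysed by HPLC. Results are % of uninhibited control, mean ± S.E.M., n = 3.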

[10] = target: T1, Polyunsaturated fatty acid 5-lipoxygenase; test: Competitive inhibition of human recombinant 5-LO expressed in Escherichia coli BL21 using 5 uM of arachidonic acid as substrate preincubated for 15 mins measured after 10 mins; outline: as §2

| Structure (SMILES) | IC50 [1] | Activity [2] | Activity [3] | IC50 [4] | Activity [5] | IC50 [6] | IC50 [7] | Activity [8] | IC50 [9] | IC50 [10] |
| --- | --- | --- | --- | --- | --- | --- | --- | --- | --- | --- |
| Oc1ccc(-c2ccccc2)c(O)c1 | 2.8 µM | 22.7% | 106% | 4.2 µM | 72.3% | > 10 µM | > 10 µM | 9.4% | – | – |
| Oc1ccc(Cc2ccccc2)c(O)c1 | 9.4 µM | 60% | 116% | > 10 µM | 77% | – | – | 47.6% | – | – |
| O=C1C=C(c2cccc([N+](=O)[O-])c2)C(=O)C=C1O | 4.6 µM | 61.3% | 116% | > 10 µM | 60.9% | – | – | 8% | – | – |
| O=C(Cc1ccc2ccccc2c1)c1ccc(O)cc1O | > 10 µM | 42.4% | 108% | 6.8 µM | 96% | > 10 µM | > 10 µM | 57.4% | – | – |
| O=C1C=C(O)C(=O)C(CC2CCC3CCCCC3C2)=C1O (stereo not drawn) | 11 µM | 5.4% | 87.9% | 0.58 µM | 60.9% | > 10 µM | > 10 µM | 51% | – | – |
| O=[N+]([O-])c1cccc(-c2ccc(O)cc2O)c1 | > 10 µM | 64.1% | 108% | > 10 µM | 90.1% | – | – | 84.3% | – | – |
| CCCCCCC1=CC(=O)C(O)=CC1=O | 1.4 µM | 15.9% | 185% | 3 µM | 89.8% | > 10 µM | > 10 µM | 14.2% | – | – |
| Oc1ccc(-c2csc3ccccc23)c(O)c1 | > 10 µM | 92.8% | 115% | > 10 µM | 115% | – | – | 100% | – | – |
| O=C1C=C(O)C(=O)C(CC2CCCCC2)=C1O | > 10 µM | 90.4% | 87.3% | > 10 µM | 85.2% | – | – | 95.2% | – | – |
| O=C1C=C(Cc2ccccc2)C(=O)C=C1O | > 10 µM | 93.3% | 132% | > 10 µM | 95.4% | – | – | 74.3% | – | – |
| CCCCCCc1ccc(O)cc1O [HEXYLRESORCINOL] | 4.6 µM | 18.6% | 110% | 2.8 µM | 69.3% | > 10 µM | > 10 µM | 25.6% | – | – |

Other lines, results leading:

| IC50 [1] | Activity [2] | Activity [3] | IC50 [4] | Activity [5] | IC50 [6] | IC50 [7] | Activity [8] | IC50 [9] | IC50 [10] | Structure (SMILES) |
| --- | --- | --- | --- | --- | --- | --- | --- | --- | --- | --- |
| 0.78 µM | 5.3% | 147% | 2.3 µM | 71.9% | > 10 µM | > 10 µM | 8.7% | 0.31 µM | 0.97 µM | O=C1C=C(Cc2ccc3ccccc3c2)C(=O)C=C1O |
| 0.8 µM | 74.1% | 79.8% | > 10 µM | 46.2% | – | – | 30.8% | – | – | O=C1C=C(c2cccc3c2oc2ccccc23)C(=O)C=C1O |
| > 10 µM | 56.1% | 89.5% | > 10 µM | 76.4% | – | – | 92.3% | – | – | COC1=CC(=O)C(O)=C(Cc2ccc3ccccc3c2)C1=O |
| 9 µM | 74% | 80.9% | > 10 µM | 81.1% | – | – | 45.2% | – | – | O=C1C=C(Cc2ccc3cc(C(=O)O)ccc3c2)C(=O)C=C1O |
| 0.28 µM | 21.2% | 47.9% | 6.7 µM | 73.1% | – | – | 7.1% | – | – | COC1=CC(=O)C(Oc2ccc3ccccc3c2)=CC1=O |
| 3.2 µM | 10.5% | 58.3% | 2.1 µM | 91.4% | > 10 µM | > 10 µM | 15.4% | – | – | Oc1ccc(-c2cccc3c2Sc2ccccc2S3)c(O)c1 |
| > 10 µM | 103% | 96.4% | > 10 µM | 84% | – | – | 110% | – | – | COC1=CC(=O)C(O)=C(Cc2ccccc2)C1=O |
| 7.4 µM | 8.9% | 191% | 2.3 µM | 79.2% | > 10 µM | > 10 µM | 37.2% | – | – | Oc1ccc(Cc2ccc3ccccc3c2)c(O)c1 |
| 6.3 µM | 84.1% | 182% | > 10 µM | 93.3% | – | – | 30.7% | – | – | Oc1ccc(-c2cccc3c2oc2ccccc23)c(O)c1 |
